# The source made the active and inactive calls. The calls are words filed in the database; no cut-off is given here.
# Experiments:
# [1] = test system: H9; assay: Inhibitory activity against HIV-1 replication in H9 lymphocytes; assay type: functional, cell-based; conditions: Homo sapiens
# Method in brief: (§1)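 They were infected with HIV-1 at a moi of 0.1–0.01 for 4 h, washed three times, and then cultured for 4 days with graded drug concentrations; AZT was run as a control. Day-4 cell-free supernatant p24 was measured by ELISA. Toxicity was measured by Coulter counts of mock-infected cells.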
# [2] = test system: H9; assay: Toxicity was determined in H9 lymphocytes; assay type: functional, cell-based; conditions: Homo sapiens; method in brief: as §1
# [3] = Therapeutic index is the ratio of IC50 to EC50 in H9 lymphocytes; assay type: cell-based; conditions: human, read-out: TI; method in brief: as §1
# [4] = test system: H9; assay: Inhibitory activity against HIV-1 replication in H9 lymphocytes; NS= no suppression; assay type: functional, cell-based; conditions: Homo sapiens; method in brief: as §1
EC50 [1] [nM],SMILES,IC50 [2] [nM],selectivity ratio [3],NS [4]
4.19,Cc1cc2c(c3oc(=O)cc(C)c13)[C@@H](OC(=O)C13CCC(C)(C(=O)O1)C3(C)C)[C@@H](OC(=O)C13CCC(C)(C(=O)O1)C3(C)C)C(C)(C)O2 (stereo partly drawn),> 154000,> 36800,–
2.01,Cc1c(Cl)c(=O)oc2c3c(ccc12)OC(C)(C)[C@H](OC(=O)C12CCC(C)(C(=O)O1)C2(C)C)[C@@H]3OC(=O)C12CCC(C)(C(=O)O1)C2(C)C (stereo partly drawn),104000,51700,–
9.1,Cc1cc2c(C)cc3c(c2oc1=O)[C@@H](OC(=O)C12CCC(C)(C(=O)O1)C2(C)C)[C@@H](OC(=O)C12CCC(C)(C(=O)O1)C2(C)C)C(C)(C)O3 (stereo partly drawn),> 154000,> 16900,–
–,Cc1cc2c(c3oc(=O)cc(C(C)C)c13)[C@@H](OC(=O)C13CCC(C)(C(=O)O1)C3(C)C)[C@@H](OC(=O)C13CCC(C)(C(=O)O1)C3(C)C)C(C)(C)O2 (stereo partly drawn),> 147000,–,inactive
43700,Cc1c(-c2ccccc2)c(=O)oc2c3c(ccc12)OC(C)(C)[C@H](OC(=O)C12CCC(C)(C(=O)O1)C2(C)C)[C@@H]3OC(=O)C12CCC(C)(C(=O)O1)C2(C)C (stereo partly drawn),> 140000,> 3.2,–
1.92,Cc1c(C)c2ccc3c(c2oc1=O)[C@@H](OC(=O)C12CCC(C)(C(=O)O1)C2(C)C)[C@@H](OC(=O)C12CCC(C)(C(=O)O1)C2(C)C)C(C)(C)O3 (stereo partly drawn),> 154000,> 80200,–
2.12,CC1(C)Oc2ccc3c4c(c(=O)oc3c2[C@@H](OC(=O)C23CCC(C)(C(=O)O2)C3(C)C)[C@H]1OC(=O)C12CCC(C)(C(=O)O1)C2(C)C)CCCC4 (stereo partly drawn),> 148000,> 69800,–
0.256,CC1(C)Oc2ccc3ccc(=O)oc3c2[C@@H](OC(=O)C23CCC(C)(C(=O)O2)C3(C)C)[C@H]1OC(=O)C12CCC(C)(C(=O)O1)C2(C)C (stereo partly drawn),–,137000,–
1540,Cc1cc(=O)oc2c3c(cc(OCc4ccccc4)c12)OC(C)(C)[C@H](OC(=O)C12CCC(C)(C(=O)O1)C2(C)C)[C@@H]3OC(=O)C12CCC(C)(C(=O)O1)C2(C)C (stereo partly drawn),135000,87.7,–
0.00721,COc1cc2c(c3oc(=O)cc(C)c13)[C@@H](OC(=O)C13CCC(C)(C(=O)O1)C3(C)C)[C@@H](OC(=O)C13CCC(C)(C(=O)O1)C3(C)C)C(C)(C)O2 (stereo partly drawn),> 150000,> 2.08e+07,–

# — ChEMBL document CHEMBL1134354, “Anti-AIDS agents. 42. Synthesis and anti-HIV activity of disubstituted (3'R,4'R)-3',4'-di-O-(S)-camphanoyl-(+)-cis-khellactone analogues” (J Med Chem, 2001)
